Results reported in ChEMBL document CHEMBL1681720, “Maintaining potent HTLV-I protease inhibition without the P3-cap moiety in small tetrapeptidic inhibitors” (Bioorg Med Chem Lett, 2011).

Experiments:
[1] = system: T1, Protease (Human T-cell leukemia virus type I), Q82134 [L40I]; test: Inhibition of HTLV-1 protease L40I mutant at 50 nM by fluorimetric assay
T1 sequence (whole entry): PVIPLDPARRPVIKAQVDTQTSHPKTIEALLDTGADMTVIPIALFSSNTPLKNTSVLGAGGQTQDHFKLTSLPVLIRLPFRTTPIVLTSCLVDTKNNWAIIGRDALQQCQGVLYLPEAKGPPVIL
How it was run: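 Recombinant L40I-mutant HTLV-I protease, mutation limits autoproteolysis; fluorescent substrate read-out. Test compound at 50 nM, percent inhibition from single determinations.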

Protease = Protease (Human T-cell leukemia virus type I, UniProt Q82134, L40I); test: Inhibition of HTLV-1 protease L40I mutant by fluorimetric assay
How it was run: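 Recombinant L40I-mutant HTLV-I protease, mutation limits autoproteolysis; fluorescent substrate cleavage. Percent inhibition measured singly at 1, 5, 10, 20, 50 and 100 nM test compound. IC50 read from fitted sigmoid plot, error range from RMSD of the plot.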

[2] = biological target: Protease (Human immunodeficiency virus 1) (UniProt Q9YQ12); test: Inhibition of recombinant HIV-1 protease at 50 nM
Sequence of Protease (Human immunodeficiency virus 1) (Q9YQ12 as listed by the source): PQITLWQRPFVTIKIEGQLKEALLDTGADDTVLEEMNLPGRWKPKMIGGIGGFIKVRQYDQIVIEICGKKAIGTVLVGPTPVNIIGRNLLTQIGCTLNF

| Structure (SMILES) | inhibition [1] [%] | IC50 (Protease) [nM] | inhibition [2] [%] | INH [2] [nM] |
| --- | --- | --- | --- | --- |
| CC(C)(C)CNC(=O)[C@H]1N(C(=O)[C@@H](O)[C@H](Cc2ccccc2)NC(=O)[C@@H](NC(=O)[C@@H](N)c2ccccc2)C(C)(C)C)CSC1(C)C | 69 | 37 | > 99 |  |
| CC(C)(C)CNC(=O)[C@H]1N(C(=O)[C@@H](O)[C@H](Cc2ccccc2)NC(=O)[C@@H](NC(=O)[C@H](O)c2ccccc2)C(C)(C)C)CSC1(C)C | 10 |  | 82 |  |
| CCCC(=O)NC(C(=O)N[C@H](C(=O)N[C@@H](Cc1ccccc1)[C@H](O)C(=O)N1CSC(C)(C)[C@H]1C(=O)NCC(C)(C)C)C(C)(C)C)c1cc(F)c(F)c(F)c1 (stereo in doubt; 20a) [listing 1 of 2 here] |  | 11 |  |  |
| CCCC(=O)NC(C(=O)N[C@H](C(=O)N[C@@H](Cc1ccccc1)[C@H](O)C(=O)N1CSC(C)(C)[C@H]1C(=O)NCC(C)(C)C)C(C)(C)C)c1cc(F)c(F)c(F)c1 (stereo in doubt; 19a) [listing 1 of 2 here] | 84 |  | > 99 |  |
| CC(C)(C)CNC(=O)[C@H]1N(C(=O)[C@@H](O)[C@H](Cc2ccccc2)NC(=O)[C@@H](NC(=O)C(C)(C)c2ccccc2)C(C)(C)C)CSC1(C)C | 4 |  | 80 |  |
| CCCC(=O)N[C@H](C(=O)N[C@H](C(=O)N[C@@H](Cc1ccccc1)[C@H](O)C(=O)N1CSC(C)(C)[C@H]1C(=O)NCC(C)(C)C)C(C)(C)C)[C@@H](C)CC | 86 | 6.1 | 95 |  |
| CC(C)(C)CNC(=O)[C@H]1N(C(=O)[C@@H](O)[C@H](Cc2ccccc2)NC(=O)[C@@H](NC(=O)[C@@H](N)Cc2ccccc2)C(C)(C)C)CSC1(C)C | 28 |  | > 99 |  |
| CC(C)(C)CNC(=O)[C@H]1N(C(=O)[C@@H](O)[C@H](Cc2ccccc2)NC(=O)[C@@H](NC(=O)[C@@H](N)C2CCCCC2)C(C)(C)C)CSC1(C)C | 65 | 35.8 | 99 |  |
| CC[C@H](C)[C@H](N)C(=O)N[C@H](C(=O)N[C@@H](Cc1ccccc1)[C@H](O)C(=O)N1CSC(C)(C)[C@H]1C(=O)NCC(C)(C)C)C(C)(C)C | 31 |  | 97 |  |
| CC(C)(C)CNC(=O)[C@H]1N(C(=O)[C@@H](O)[C@H](Cc2ccccc2)NC(=O)[C@@H](NC(=O)C(C(=O)OCc2ccccc2)c2ccccc2)C(C)(C)C)CSC1(C)C (mixture of isomers) | 26 |  | 34 |  |
| CC(C)(C)CNC(=O)[C@H]1N(C(=O)[C@@H](O)[C@H](Cc2ccccc2)NC(=O)[C@@H](NC(=O)[C@@H](N)C(C)(C)C)C(C)(C)C)CSC1(C)C | 19 |  | 95 |  |
| CCCC(=O)NC(C(=O)N[C@H](C(=O)N[C@@H](Cc1ccccc1)[C@H](O)C(=O)N1CSC(C)(C)[C@H]1C(=O)NCC(C)(C)C)C(C)(C)C)c1cc(F)c(F)c(F)c1 (stereo in doubt; 19a) [listing 2 of 2 here] |  | 13.2 |  |  |
| CCCC(=O)NC(C(=O)N[C@H](C(=O)N[C@@H](Cc1ccccc1)[C@H](O)C(=O)N1CSC(C)(C)[C@H]1C(=O)NCC(C)(C)C)C(C)(C)C)c1cc(F)c(F)c(F)c1 (single isomer, unassigned; enantiomer b) | 20 |  | 80 |  |
| CCCC(=O)NC(C(=O)N[C@H](C(=O)N[C@@H](Cc1ccccc1)[C@H](O)C(=O)N1CSC(C)(C)[C@H]1C(=O)NCC(C)(C)C)C(C)(C)C)c1cc(F)c(F)c(F)c1 (stereo in doubt; 19b) | 18 |  | 68 |  |
| CCCC(=O)N[C@H](C(=O)N[C@H](C(=O)N[C@@H](Cc1ccccc1)[C@H](O)C(=O)N1CSC(C)(C)[C@H]1C(=O)NCC(C)(C)C)C(C)(C)C)c1ccccc1 | 93 | 6.4 |  | 99 |
| CCCC(=O)NC(C(=O)N[C@H](C(=O)N[C@@H](Cc1ccccc1)[C@H](O)C(=O)N1CSC(C)(C)[C@H]1C(=O)NCC(C)(C)C)C(C)(C)C)c1cc(F)c(F)c(F)c1 (stereo in doubt; 20a) [listing 2 of 2 here] | 81 |  | > 99 |  |
| CC(C)(C)CNC(=O)[C@H]1N(C(=O)[C@@H](O)[C@H](Cc2ccccc2)NC(=O)[C@@H](NC(=O)C(=O)c2ccccc2)C(C)(C)C)CSC1(C)C | 33 |  | 76 |  |
| CC(C)[C@H](N)C(=O)N[C@H](C(=O)N[C@@H](Cc1ccccc1)[C@H](O)C(=O)N1CSC(C)(C)[C@H]1C(=O)NCC(C)(C)C)C(C)(C)C | 26 |  | 96 |  |
| CC(C)(C)CNC(=O)[C@H]1N(C(=O)[C@@H](O)[C@H](Cc2ccccc2)NC(=O)[C@@H](NC(=O)[C@@H](O)c2ccccc2)C(C)(C)C)CSC1(C)C | 43 |  | 92 |  |
| CC(C)(C)CNC(=O)[C@H]1N(C(=O)[C@@H](O)[C@H](Cc2ccccc2)NC(=O)[C@@H](NC(=O)Cc2ccccc2)C(C)(C)C)CSC1(C)C | 8 |  | 22 |  |
| CC(C)(C)CNC(=O)[C@H]1N(C(=O)[C@@H](O)[C@H](Cc2ccccc2)NC(=O)[C@@H](NC(=O)C2CCCCN2)C(C)(C)C)CSC1(C)C (single isomer, unassigned; enantiomer b) | 11 |  | 54 |  |
| CC(C)(C)CNC(=O)[C@H]1N(C(=O)[C@@H](O)[C@H](Cc2ccccc2)NC(=O)[C@@H](NC(=O)C2CCCCN2)C(C)(C)C)CSC1(C)C (stereo in doubt; 14a) | 24 |  | 93 |  |
